Assay results as given in ChEMBL document CHEMBL1124660, “Synthesis and in vitro aldose reductase inhibitory activity of compounds containing an N-acylglycine moiety” (J Med Chem, 1989).

Assays:
[1] = target: T1, Aldo-keto reductase family 1 member B1 (Rattus norvegicus, UniProt P07943); assay: Inhibition of aldose reductase from rat lens. Value ranges from 1.5 - 16
Procedure, shortened: (§1)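 Rat lens aldose reductase was the 40% ammonium sulfate supernatant. Assay at 30 °C in 0.1 M phosphate, pH 6.2, with 0.104 mM NADPH and 10 mM DL-glyceraldehyde, following NADPH decrease at 340 nm over 3.0 min. At least four inhibitor concentrations, three or more determinations each.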

[2] = target: Aldo-keto reductase family 1 member B1 (Rattus norvegicus) (UniProt P07943); assay: Compound was evaluated at 100 uM for the ability to inhibit partially purified aldose reductase obtained from rat lens
Procedure, shortened: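 Enzyme: 40%-saturation ammonium sulfate supernatant from homogenized rat lenses, diluted so the control rate was about 0.0100 absorbance/min. Reaction at 30 °C in 0.1 M phosphate, pH 6.2, with 0.104 mM NADPH and 10 mM DL-glyceraldehyde, started by substrate. NADPH loss was read at 340 nm for 3.0 min after a 1.0 min lag. Percent inhibition at 100 µM was taken against the substrate-only control.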

[3] = target: T1, Aldo-keto reductase family 1 member B1; assay: Inhibition of aldose reductase from rat lens. Value ranges from 110 - 430; procedure, shortened: as §1
[4] = target: T1, Aldo-keto reductase family 1 member B1; assay: Inhibition of aldose reductase from rat lens. Value ranges from 0.5 - 16; procedure, shortened: as §1
[5] = target: T1, Aldo-keto reductase family 1 member B1; assay: Inhibition of aldose reductase from rat lens. Value ranges from 10 - 42; procedure, shortened: as §1
[6] = target: T1, Aldo-keto reductase family 1 member B1; assay: Inhibition of aldose reductase from rat lens. Value ranges from 3 - 300; procedure, shortened: as §1
[7] = target: T1, Aldo-keto reductase family 1 member B1; assay: Inhibition of aldose reductase from rat lens. Value ranges from 50 - 650; procedure, shortened: as §1
[8] = target: T1, Aldo-keto reductase family 1 member B1; assay: Inhibition of aldose reductase from rat lens. Value ranges from 6 - 14; procedure, shortened: as §1
[9] = target: T1, Aldo-keto reductase family 1 member B1; assay: Inhibition of aldose reductase from rat lens. Value ranges from 300 - 1100; procedure, shortened: as §1
[10] = target: T1, Aldo-keto reductase family 1 member B1; assay: Inhibition of aldose reductase from rat lens. Value ranges from 10 - 130; procedure, shortened: as §1
[11] = target: T1, Aldo-keto reductase family 1 member B1; assay: Inhibition of aldose reductase from rat lens. Value ranges from 20 - 160; procedure, shortened: as §1
[12] = target: T1, Aldo-keto reductase family 1 member B1; assay: Inhibition of aldose reductase from rat lens. Value ranges from 0.6 - 47; procedure, shortened: as §1
[13] = target: T1, Aldo-keto reductase family 1 member B1; assay: Inhibition of aldose reductase from rat lens. Value ranges from 9 - 69; procedure, shortened: as §1
[14] = target: T1, Aldo-keto reductase family 1 member B1; assay: Inhibition of aldose reductase from rat lens. Value ranges from 17 - 720; procedure, shortened: as §1
[15] = target: T1, Aldo-keto reductase family 1 member B1; assay: Inhibition of aldose reductase from rat lens. Value ranges from 16 - 360; procedure, shortened: as §1
[16] = target: T1, Aldo-keto reductase family 1 member B1; assay: Inhibition of aldose reductase from rat lens. Value ranges from 35-160; procedure, shortened: as §1
[17] = target: T1, Aldo-keto reductase family 1 member B1; assay: Inhibition of aldose reductase from rat lens. Value ranges from 0.1 - 7; procedure, shortened: as §1
[18] = target: T1, Aldo-keto reductase family 1 member B1; assay: Inhibition of aldose reductase from rat lens. Value ranges from 40 - 680; procedure, shortened: as §1
[19] = target: T1, Aldo-keto reductase family 1 member B1; assay: Inhibition of aldose reductase from rat lens. Value ranges from 10 - 520; procedure, shortened: as §1
[20] = target: T1, Aldo-keto reductase family 1 member B1; assay: Inhibition of aldose reductase from rat lens. Value ranges from 140 - 580; procedure, shortened: as §1
[21] = target: T1, Aldo-keto reductase family 1 member B1; assay: Inhibition of aldose reductase from rat lens. Value ranges from 0.15 - 3.3; procedure, shortened: as §1
[22] = target: T1, Aldo-keto reductase family 1 member B1; assay: Inhibition of aldose reductase from rat lens. Value ranges from 7 - 33; procedure, shortened: as §1
[23] = target: T1, Aldo-keto reductase family 1 member B1; assay: Inhibition of aldose reductase from rat lens. Value ranges from 10 - 1300; procedure, shortened: as §1
[24] = target: T1, Aldo-keto reductase family 1 member B1; assay: Inhibition of aldose reductase from rat lens. Value ranges from 32 - 110; procedure, shortened: as §1
[25] = target: T1, Aldo-keto reductase family 1 member B1; assay: Inhibition of aldose reductase from rat lens. Value ranges from 7 - 130; procedure, shortened: as §1
[26] = target: T1, Aldo-keto reductase family 1 member B1; assay: Inhibition of aldose reductase from rat lens. Value ranges from 0.3 - 2.3; procedure, shortened: as §1
[27] = target: T1, Aldo-keto reductase family 1 member B1; assay: Inhibition of aldose reductase from rat lens. Value ranges from 8.5 - 410; procedure, shortened: as §1
[28] = target: T1, Aldo-keto reductase family 1 member B1; assay: Inhibition of aldose reductase from rat lens. Value ranges from 5 - 97; procedure, shortened: as §1
[29] = target: T1, Aldo-keto reductase family 1 member B1; assay: Inhibition of aldose reductase from rat lens. Value ranges from 280 - 490; procedure, shortened: as §1
[30] = target: T1, Aldo-keto reductase family 1 member B1; assay: Inhibition of aldose reductase from rat lens. Value ranges from 4.9 - 23; procedure, shortened: as §1
[31] = target: T1, Aldo-keto reductase family 1 member B1; assay: Inhibition of aldose reductase from rat lens. Value ranges from 1.0 - 34; procedure, shortened: as §1
[32] = target: T1, Aldo-keto reductase family 1 member B1; assay: Inhibition of aldose reductase from rat lens. Value ranges from 300 - 2000; procedure, shortened: as §1
[33] = target: T1, Aldo-keto reductase family 1 member B1; assay: Inhibition of aldose reductase from rat lens. Value ranges from 0.02 -0.64; procedure, shortened: as §1
[34] = target: T1, Aldo-keto reductase family 1 member B1; assay: Inhibition of aldose reductase from rat lens. Value ranges from 25-64; procedure, shortened: as §1

**Q.** For `O=C(O)CN(C(=O)c1ccccc1)c1ccc(Cl)cc1`, which IC50 [1] is on record?
**A.** 5 µM

**Q.** With `Nc1cccc(C(=O)NCC(=O)O)c1` as the molecule, how does the inhibition [2] read?
**A.** 36%

**Q.** `Cc1ccc(C(=O)NCC(=O)O)cc1` was tested. Which IC50 [3] did it give?
**A.** 220 µM

**Q.** How did the IC50 [4] turn out when `Cc1ccc(N(CC(=O)O)C(=O)c2ccccc2)cc1` was run?
**A.** 3 µM

**Q.** `CC(=O)N(CC(=O)O)c1cccc([N+](=O)[O-])c1` was tested. Which IC50 [5] did it give?
**A.** 27 µM

**Q.** For `O=C(O)CNC(=O)c1ccccc1Cl`, which IC50 [6] is on record?
**A.** 31 µM

**Q.** `CC(NC(=O)c1ccccc1)C(=O)O` (stereo not drawn) was tested. Which inhibition [2] did it give?
**A.** 14%

**Q.** With `CC(=O)N(CC(=O)O)c1ccccc1C` as the molecule, how does the inhibition [2] read?
**A.** 14%

**Q.** For `O=C(O)CN(C(=O)c1ccccc1)c1cccc2ccccc12`, which IC50 [7] is on record?
**A.** 230 µM

**Q.** `O=C(O)CN(C(=O)c1ccccc1)c1ccccc1` was tested. Which IC50 [8] did it give?
**A.** 9.5 µM

**Q.** `O=C(O)CNC(=O)c1ccc(Cl)cc1` [4-CHLOROHIPPURIC ACID] was tested. Which IC50 [9] did it give?
**A.** 550 µM

**Q.** Which IC50 [10] does the source give for `CC(=O)N(CC(=O)O)c1ccc(O)cc1` here?
**A.** 34 µM

**Q.** With `CC(=O)N(CC(=O)O)c1ccc(N)cc1` as the molecule, how does the IC50 [11] read?
**A.** 55 µM

**Q.** `CC(=O)N(CC(=O)O)c1ccc([N+](=O)[O-])cc1` was tested. Which IC50 [12] did it give?
**A.** 5.8 µM

**Q.** Which IC50 [13] does the source give for `CC(=O)N(CC(=O)O)c1ccc(Cl)cc1` here?
**A.** 25 µM

**Q.** Which inhibition [2] does the source give for `Cc1ccc(C(=O)NC(C)C(=O)O)cc1` (stereo not drawn) here?
**A.** 19%

**Q.** With `Nc1ccc(C(=O)NCC(=O)O)cc1` as the molecule, how does the inhibition [2] read?
**A.** 22%

**Q.** Which IC50 [14] does the source give for `CC(=O)N(c1ccc(Cl)cc1)C(C)C(=O)O` (stereo not drawn) here?
**A.** 110 µM

**Q.** How did the IC50 [15] turn out when `CC(=O)N(c1ccc(C)cc1)C(C)C(=O)O` (stereo not drawn) was run?
**A.** 128 µM

**Q.** How did the IC50 [16] turn out when `COc1ccc(C(=O)NCC(=O)O)cc1` was run?
**A.** 71 µM

**Q.** With `COc1ccc(N(CC(=O)O)C(=O)c2ccccc2)cc1` as the molecule, how does the IC50 [17] read?
**A.** 0.96 µM

**Q.** `O=C(O)CN(C(=O)c1ccccc1)c1ccc2ccccc2c1` was tested. Which IC50 [18] did it give?
**A.** 220 µM

**Q.** For `O=C(O)CN1C(=O)c2ccccc2CCc2ccccc21`, which IC50 [19] is on record?
**A.** 79 µM

**Q.** How did the IC50 [20] turn out when `O=C(O)CNC(=O)c1ccc([N+](=O)[O-])cc1` was run?
**A.** 280 µM

**Q.** `O=C(O)CN1C(=O)c2cccc3cccc1c23` was tested. Which IC50 [21] did it give?
**A.** 0.67 µM

**Q.** For `CC(=O)N(CC(=O)O)c1ccc(C)cc1`, which IC50 [22] is on record?
**A.** 15 µM

**Q.** For `CC(=O)N(c1ccccc1)C(C)C(=O)O` (stereo not drawn), which IC50 [23] is on record?
**A.** 200 µM

**Q.** For `O=C(O)CNC(=O)c1ccccc1[N+](=O)[O-]`, which IC50 [24] is on record?
**A.** 58 µM

**Q.** With `COc1ccc(C(=O)NC(C)C(=O)O)cc1` (stereo not drawn) as the molecule, how does the inhibition [2] read?
**A.** 38%

**Q.** `COc1ccc(N(CC(=O)O)C(C)=O)cc1` was tested. Which IC50 [25] did it give?
**A.** 80 µM

**Q.** `O=C(O)CNC(=O)c1cccc([N+](=O)[O-])c1` was tested. Which inhibition [2] did it give?
**A.** 32%

**Q.** How did the IC50 [26] turn out when `O=C(O)CN(C(=O)c1ccccc1)c1cccc([N+](=O)[O-])c1` was run?
**A.** 0.86 µM

**Q.** Which inhibition [2] does the source give for `Nc1ccccc1C(=O)NCC(=O)O` here?
**A.** 16%

**Q.** For `CC(=O)N(CC(=O)O)c1cccc(C)c1`, which inhibition [2] is on record?
**A.** 10%

**Q.** With `O=C(O)Cn1c(=O)c2ccccc2c(=O)c2ccccc21` as the molecule, how does the IC50 [27] read?
**A.** 65 µM

**Q.** `CC(=O)N(CC(=O)O)c1ccccc1` was tested. Which IC50 [28] did it give?
**A.** 21 µM

**Q.** Which IC50 [29] does the source give for `O=C(O)CNC(=O)c1ccccc1` [HIPPURIC ACID] here?
**A.** 330 µM

**Q.** `O=C(O)Cn1c(=O)c2ccccc2c2ccccc21` was tested. Which IC50 [30] did it give?
**A.** 10.7 µM

**Q.** For `CC(=O)N(CC(=O)O)c1cccc2ccccc12`, which inhibition [2] is on record?
**A.** 20%

**Q.** For `O=C(O)CN(C(=O)c1cccc2ccccc12)c1ccccc1`, which IC50 [31] is on record?
**A.** 5.8 µM

**Q.** With `COc1ccc(N(C(C)=O)C(C)C(=O)O)cc1` (stereo not drawn) as the molecule, how does the IC50 [32] read?
**A.** 950 µM

**Q.** With `O=C(O)CN(C(=O)c1cccc([N+](=O)[O-])c1)c1ccc([N+](=O)[O-])cc1` as the molecule, how does the IC50 [33] read?
**A.** 0.13 µM

**Q.** Which IC50 [34] does the source give for `O=C(O)CNC(=O)c1ccc2ccccc2c1` here?
**A.** 40 µM
